Assay outcomes deposited in PubChem by several laboratories.
The list is not random: actives were taken first. Their share in the collection is about 2.6%.
SENP7 inh = SENP7 protease inhibition | Q9BQF6 | 330,000 tested, 1.5% active | recombinant SENP7, Z-RLRGG-aminoluciferin luminescence, 40 min | inhibition, % at 5 µM | AID 434973;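 active means inhibition above about 50% at the single test dose, limit read from the data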;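 further: plate controls were DMSO with enzyme for no effect and no enzyme buffer wells for full effect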
Target sequence (Q9BQF6 706-1050 limits assumed): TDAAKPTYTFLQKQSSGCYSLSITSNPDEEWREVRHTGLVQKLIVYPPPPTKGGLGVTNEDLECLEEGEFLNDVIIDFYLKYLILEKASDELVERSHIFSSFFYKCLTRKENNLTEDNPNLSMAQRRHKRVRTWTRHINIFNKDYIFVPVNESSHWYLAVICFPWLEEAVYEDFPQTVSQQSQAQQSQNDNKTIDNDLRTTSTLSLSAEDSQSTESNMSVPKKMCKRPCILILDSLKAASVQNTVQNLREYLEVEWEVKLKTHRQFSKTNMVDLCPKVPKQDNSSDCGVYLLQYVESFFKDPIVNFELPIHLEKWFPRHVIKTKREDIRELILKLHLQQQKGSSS
SENP8 block-1 = inhibitors of human SENP8 protease. recombinant SENP8, Nedd8 substrate fluorescence. inhibition, % at 20 µM. 360,000 tested, 0.64% active. AID 602440; in the data active means inhibition mostly above about 40%, no sharp cut-off; inactive means mostly below about 27%
Target sequence (Q96LD8 whole entry, looked up): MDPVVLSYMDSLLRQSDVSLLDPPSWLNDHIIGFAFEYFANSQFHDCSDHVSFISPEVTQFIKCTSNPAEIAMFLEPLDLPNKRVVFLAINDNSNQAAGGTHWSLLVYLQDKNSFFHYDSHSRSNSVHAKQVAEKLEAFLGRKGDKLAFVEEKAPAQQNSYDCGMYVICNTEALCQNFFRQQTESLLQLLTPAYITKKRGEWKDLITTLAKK
SENP8 block-2 = SENP8 protease inhibition; 330,000 tested, 1.2% active; AID 2540; purified SENP8, Z-RLRGG-aminoluciferin cleavage, luminescence; Q96LD8; inhibition, % at 10 µM; in the data active means inhibition above about 50%
Platelet DG rel = platelet dense granule release activity. human platelet-rich plasma, SFLLRN dense granule ATP release, luminescence. inhibition, %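 (compounds screened at 7.5 µM in platelet-rich plasma)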. 300,000 tested, 0.22% active;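 active means mean replicate score, as percent of positive control, at or above 50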
SENP6 block = blocks the human protease SENP6; Q9GZR1; Recombinant SENP6 catalytic domain, aminoluciferin luminescence; inhibition, % at 10 µM; 330,000 tested, 1.8% active; AID 2599;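 active means inhibition above about 50% at the single tested dose, limit read from the data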;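 further: plate controls were DMSO wells with enzyme for no effect and DMSO wells lacking enzyme for full effect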
SENP1 inh = blocks the human SENP1 SUMO protease catalytic domain; Q9P0U3; recombinant SENP1 catalytic domain, CyPet-SUMO1-YPet FRET cleavage; inhibition, % at 10 µM; 360,000 tested, 0.21% active;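 active means inhibition at least 30% at 10 µM, raw YFP signal under a set limit, fluorescence ratio 0.5 to 1.5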;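 further: 0% = enzyme with DMSO and 100% = no enzyme wells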
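System: Recombinant human SENP1 catalytic domain, His6-tagged | Incubation: Enzyme reaction for 50 min at room temperature, dark | Medium: Tris pH 8 with BME, BSA, NP40 and catalase | Also added: 25 nM SUMO1 FRET substrate | Compound: 10 µM single point, 0.5% DMSO | Measured by: FRET fluorescence in CFP and YFP emission channels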
SENP8 confirm = confirmation of human SENP8 protease inhibitors; shares compounds with SENP7 inh; Recombinant SENP8, Z-RLRGG-aminoluciferin luminescence, 60 min; inhibition, % at 12.5 µM; 6,200 tested, 40% active; AID 488912;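 active means mean inhibition across replicates above about 50%, limit read from the data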
SENP6 conf = confirmation of human SENP6 protease inhibitors; 6,200 tested, 58% active; shares compounds with SENP7 inh; inhibition, % at 12.5 µM; recombinant SENP6, Z-RLRGG-aminoluciferin luminescence
SENP7 confirm = human SENP7 inhibition, confirmed | shares compounds with SENP7 inh | recombinant SENP7, Z-RLRGG-aminoluciferin luminescence, 40 min | 6,200 tested, 69% active | inhibition, % at 12.5 µM
Casp3 SENP sel = selectivity test for SENP inhibitors: human caspase-3 inhibition; AID 488918; inhibition, % at 12.5 µM; purified caspase-3, Z-DEVD-aminoluciferin luminescence, 60 min; shares compounds with SENP7 inh; 6,200 tested, 60% active;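 active means mean inhibition above about 50%, limit read from the data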;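 further: plate controls were enzyme with DMSO for no effect and wells without caspase-3 for full effect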
Target sequence (P42574 28-227 limits assumed): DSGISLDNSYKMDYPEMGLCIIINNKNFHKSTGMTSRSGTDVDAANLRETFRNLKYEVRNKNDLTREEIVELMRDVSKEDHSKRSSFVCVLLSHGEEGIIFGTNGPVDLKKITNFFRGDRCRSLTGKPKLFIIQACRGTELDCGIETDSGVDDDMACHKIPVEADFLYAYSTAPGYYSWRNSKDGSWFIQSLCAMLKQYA
Luc interf = counter-screen for SENP inhibitors: luminescence interference; shares compounds with SENP7 inh; Pre-incubated SENP8/Z-RLRGG-aminoluciferin, luciferase luminescence interference; inhibition, % at 12.5 µM; 6,200 tested, 39% active;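 active means mean inhibition above about 50% when retested at one dose, limit read from the data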;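 further: plate controls were DMSO wells with completed reaction for no effect and substrate without enzyme for full effect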
* = called active by the depositor; / = not tested or not shown.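 How the source made its calls, unless noted: active means mean inhibition above about 50% in the one-dose retest (limit read from the data); inactive means the rest.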

SMILES | SENP7 inh | SENP8 block-1 | SENP8 block-2 | Platelet DG rel | SENP6 block | SENP1 inh | SENP8 confirm | SENP6 conf | SENP7 confirm | Casp3 SENP sel | Luc interf
CCC(=O)N1CCC(C)(C(=O)Nc2ccc3c(c2)OCO3)C1 (stereo not given) | / | 13.7 | / | / | / | 2.4 | / | / | / | / | /
O=c1cc(NCCO)c2ccccc2o1 | -1.5 | 9.0 | -1.4 | 1.3 | -16.8 | -1.1 | / | / | / | / | /
COc1ccc2[nH]cc(/C=C/C(=O)c3ccccc3)c2c1 | 49.3 | -291.4 | 38.5 | 15.6 | 57.6* | -31.7 | 75.3* | 71.1* | 84.9* | 24.8 | 84.6*
COc1ccc(N=Cc2c(O)[nH]c3ccccc23)cc1 | 67.9* | 11.2 | 65.9* | 18.1 | 28.3 | -42.4 | 1.5 | 83.0* | 98.8* | 76.2* | 17.9
Cc1cccc(NC(=O)c2onc3c2CCCC3)n1 | 97.0* | 3.5 | 93.0* | 21.4 | 95.3* | -0.7 | 96.4* | 97.6* | 102.0* | 97.5* | 95.5*
Cc1ccc(S/C=C\C(=O)c2ccccc2)cc1 | 92.4* | 15.3 | 81.7* | 20.2 | 86.8* | 1.0 | 5.9 | 90.1* | 79.2* | 64.5* | 55.3*
N#Cc1ccsc1NC(=O)COc1ccc(-c2nnco2)cc1 | 70.7* | -37.4 | 70.1* | 4.4 | 86.9* | -5.6 | -22.7 | 65.7* | 92.6* | 86.9* | 21.9
O=C(NC(C(=O)O)c1ccccc1)c1ccccc1 (stereo not given) | / | 10.3 | / | 3.9 | / | 2.2 | / | / | / | / | /
COC(=O)C(C(=O)OC)c1ccccc1NS(=O)(=O)c1ccc(C)cc1 | / | 8.2 | / | / | / | 4.3 | / | / | / | / | /
Cc1ccc(CS(=O)Cc2ccc(C(=O)NCc3ccc(OC(C)C)cc3)o2)cc1 (stereo not given) | 4.1 | 17.6 | -3.0 | -53.1 | 2.1 | 2.1 | / | / | / | / | /
CC(=O)Nc1ccc(S(=O)(=O)NC2=C(N3CCN(c4ccc(F)cc4)CC3)C(=O)c3ccccc3C2=O)cc1 | 44.1 | 78.3* | 29.0 | -25.3 | 62.6* | -1.0 | 31.2 | 56.2* | 18.6 | 53.0* | -0.6
CN(C(=O)COC(=O)COc1ccc2ccccc2c1)c1ccccc1 | / | 19.3 | / | / | / | 2.2 | / | / | / | / | /
C/C(=N\Nc1nccnc1Cl)c1ccc(O)c(C)c1 | 93.5* | -28.6 | 31.3 | 18.7 | 53.8* | 0.3 | 43.4 | 47.5 | 75.0* | 76.5* | 55.5*
Cc1ccccc1N=C(NO)c1cccnc1 | -3.2 | 7.9 | 3.5 | 1.8 | -14.4 | -0.6 | / | / | / | / | /
O=C(O)c1ccc(COc2ccc3c4c(c(=O)oc3c2)CCC4)o1 | 93.0* | -192.7 | 91.0* | -1.9 | 81.9* | -2.2 | 94.5* | 94.9* | 99.6* | 65.0* | 93.8*
O=C(Nc1nc2ccc(Br)cc2s1)c1ccco1 | 62.9* | -75.8 | 58.5* | 0.4 | 74.7* | -5.9 | 33.4 | 64.1* | 90.3* | 69.1* | 30.4
COc1ccc(NS(=O)(=O)c2ccc3oc(SC(C)C(N)=O)nc3c2)cc1 (stereo not given) | -4.0 | 15.5 | -9.6 | -6.4 | -9.6 | 3.0 | / | / | / | / | /
COc1ccccc1-c1cc(C(=O)N2CCCC2)no1 | 14.5 | 1.1 | 1.0 | 2.3 | 26.4 | 0.9 | / | / | / | / | /
CCOc1ccc(CCNC(=O)CSC(=S)N2CCCC2)cc1OCC | -2.1 | 19.6 | 3.8 | 12.0 | -8.8 | 1.3 | / | / | / | / | /
O=C(c1cc(-c2ccc(Br)cc2)on1)N1CCOCC1 | 34.2 | 15.8 | 27.2 | -0.1 | 52.5* | 0.8 | 24.8 | 45.6 | 21.4 | 35.4 | 2.3
O=C(CCN1C(=O)/C(=C/c2ccccc2F)SC1=S)NCCCN1CCOCC1 | -4.6 | 9.4 | -5.1 | -1.9 | -13.9 | 1.7 | / | / | / | / | /
CCCc1cc(C(=O)Nc2cccc(Cl)c2)no1 | 92.7* | 5.3 | 90.2* | 27.5 | 97.5* | 0.7 | 94.5* | 95.7* | 101.6* | 91.7* | 89.7*
Oc1ccc(/C=N/Nc2cc(N3CCOCC3)nc(N3CCOCC3)n2)cc1 | 60.1* | -12.0 | 4.7 | 12.0 | 18.6 | -6.4 | 13.3 | 32.9 | 4.4 | 0.5 | 2.8
COc1cc([N+](=O)[O-])cc(/C=N/NC(=O)c2cncc(Br)c2)c1O | 67.4* | 19.4 | 64.0* | -1.6 | 88.8* | -35.2 | 81.0* | 76.1* | 96.0* | 84.2* | 52.2*
Oc1ccccc1C1Nc2cccc3cccc(c23)N1 | 4.6 | -112.7 | 15.7 | 4.8 | 30.4 | -3.0 | / | / | / | / | /
SMILES | SENP7 inh | SENP8 block-1 | SENP8 block-2 | Platelet DG rel | SENP6 block | SENP1 inh | SENP8 confirm | SENP6 conf | SENP7 confirm | Casp3 SENP sel | Luc interf
O=C(O)c1ccc(N/N=C/c2ccc(F)c(F)c2)cc1 | 97.4* | -115.5 | 96.5* | 37.5 | 97.8* | -8.1 | 99.0* | 99.7* | 102.4* | 96.7* | 97.9*
Cc1ccsc1/C=N/Nc1nc2ccccc2s1 | 85.6* | -173.3 | 72.0* | -2.2 | 86.7* | -3.2 | -8.8 | 61.9* | 86.7* | 47.0 | 58.1*
Cc1ccc(C(=O)CSc2ncnc3ccccc23)o1 | 36.5 | -6.8 | -25.1 | 5.9 | 33.0 | -173.4 | / | / | / | / | /
O=C(Nc1cccc(C(=O)N2CCOCC2)c1)c1ncn[nH]1 | 84.5* | 7.0 | 1.8 | -1.0 | -3.7 | -0.1 | 10.7 | 8.2 | 12.6 | 8.2 | 6.2
O=C(Cc1ccc(Cl)cc1)c1ccc(O)cc1 | 5.2 | 22.8 | 41.6 | 0.9 | 51.0* | -0.6 | 54.9* | 49.5 | 78.7* | 46.5 | 63.3*
CC1=NN(C(N)=S)C(=O)C1N=Nc1ccccc1C (stereo not given) | 47.7 | 34.7 | 75.0* | 0.0 | -2.3 | 3.0 | 31.0 | 41.2 | 58.1* | 70.1* | 23.0
CSc1nsc(N/N=C/c2ccc3c(c2)OCO3)c1C#N | 52.8* | -255.1 | 24.0 | 12.5 | 45.3 | -53.7 | 4.3 | 9.8 | 16.8 | 19.7 | 23.2
COc1cc2sc3cc(NCCCN4CCOCC4)ccc3c(=O)c2cc1OC | 74.9* | -462.9 | 43.1 | / | 69.5* | -29.6 | -10.2 | -3.6 | -2.2 | 16.8 | 29.2
NS(=O)(=O)c1ccc(-c2ccc(/C=C3\SC(=S)N(C4CCS(=O)(=O)C4)C3=O)o2)cc1 (stereo not given) | -0.2 | 20.8 | -3.4 | -3.4 | 9.4 | -35.2 | / | / | / | / | /
Cc1ccc(-c2nc3ccsc3c(=O)[nH]2)cc1 | 44.2 | 14.6 | 31.3 | 1.7 | 40.8 | 1.7 | / | / | / | / | /
O=[N+]([O-])c1ccc2nc(-c3cccnc3)[nH]c2c1 | 7.2 | 9.4 | 24.4 | 0.3 | 42.0 | 1.3 | / | / | / | / | /
c1ccc(C2Nc3cccc4cccc(c34)N2)cc1 | 12.1 | -3.8 | 1.6 | 0.4 | 6.1 | 5.0 | / | / | / | / | /
Cc1ccc(NC(=O)N2CCc3ccccc32)cc1C | 92.5* | 6.4 | 82.3* | 16.2 | 89.7* | -0.5 | 91.4* | 91.0* | 98.9* | 88.1* | 81.4*
COc1ccc(NC(=O)CCN2CCN(c3ccc(F)cc3)CC2)cc1 | -6.5 | 26.5 | -3.6 | -4.8 | -47.0 | -0.8 | / | / | / | / | /
